According to ChEMBL document CHEMBL1671644, “Inhibition of human immunodeficiency virus type 1 infection by the candidate microbicide dapivirine, a nonnucleoside reverse transcriptase inhibitor” (Antimicrob Agents Chemother, 2009):
Calls of active or inactive are those of the source. The calls are words filed in the database; no cut-off is given here.

Assays:
[1] = system: Human immunodeficiency virus 1; experiment: Antiviral activity against HIV-1 3B infected in human TZM-bl cells after 24 hrs by luciferase reporter assay; conditions: Human immunodeficiency virus 1, 3B
[2] = system: Human immunodeficiency virus 1; experiment: Antiviral activity against HIV-1 Bal infected in 2 hrs 1000 nM compound pretreated human ectocervical explant tissue assessed as prolonged inhibition of viral infection post compound removal measured after 2 days post compound removal; format: functional
Outline: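 Ectocervical explants were exposed to drug (0.01–10 µM) for 2 or 24 h at 37°C and washed. They received HIV-1BaL (2 h) on day 0, 2, 4 or 6 after drug removal, with no drug present. Read-outs at 10 days post-exposure: explant p24 ELISA, tissue proviral DNA by qPCR, and p24 in migratory cell–PM-1 cocultures. Three donors (2 h) or two donors (24 h), triplicate.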

[3] = system: Human immunodeficiency virus 1; experiment: Antiviral activity against HIV-1 subtype CRF01_AE V022822 infected in human MT4 cells assessed as inhibition of viral replication relative to HIV-1 3B; format: functional
Outline: (§1)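 MT-4 cells (3 x 10^4/well) infected with site-directed mutants or recombinant clinical isolates (200 TCID50/well) with drug, cultured 3 to 5 days. Viability read by MTT colorimetric antivirogram assay. IC50 by nonlinear regression; fold change = IC50 for the test isolate / IC50 for wild-type HIV-1 IIIB tested in parallel (mean or median).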

[4] = system: Human immunodeficiency virus 1; experiment: Antiviral activity against HIV-1 Bal infected in human cervical tissue explants assessed as inhibition of dissemination of virus via migratory cells after 2 hrs in presence of 12.5% whole semen; format: functional, organism-based
Outline: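 Cervical explants were exposed to HIV-1BaL plus drug for 2 h in cervical mucus simulant or whole semen (final 12.5%), then washed. Migratory cells were cocultured with PM-1 indicator cells and infection read as p24 in coculture supernatant.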

[5] = system: Human immunodeficiency virus 1; experiment: Antiviral activity against HIV-1 SM030 harboring NNTRI 100I mutant infected in human MT4 cells assessed as inhibition of viral replication relative to HIV-1 3B; format: functional
Outline: as §1

[6] = Cytotoxicity against human PM1 cells after 24 hrs by MTT assay; format: cell-based
Outline: (§2)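 Uninfected PM-1 or TZM-bl cells were exposed to drug and viability measured by MTT dye reduction as a percentage of untreated controls. CC50 was derived by nonlinear regression.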

[7] = system: Human immunodeficiency virus 1; experiment: Antiviral activity against HIV-1 Bal infected in 1 hr compound pretreated human ectocervical explant tissue assessed as inhibition of provirus formation at 1 nM by RT-PCR; format: functional; conditions: Human immunodeficiency virus 1, Bal
Outline: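 Ectocervical explants were pretreated with drug for 1 h, then exposed to HIV-1BaL (two 50% tissue infectious doses, about 10^4 TCID50 on PM-1) for 2 h at 37°C with drug present. Explants were washed and cultured overnight, then cultured separately for 10 days. Tissue was proteinase K-digested and proviral LTR DNA measured by multiplex qPCR against β-actin (10 copies/10^5 cells sensitivity). Two donors, triplicate.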

[8] = system: Human immunodeficiency virus 1; experiment: Antiviral activity against HIV-1 subtype D V022819 infected in human MT4 cells assessed as inhibition of viral replication relative to HIV-1 3B; format: functional
Outline: as §1

[9] = system: Human immunodeficiency virus 1; experiment: Antiviral activity against HIV-1 subtype CRF01_AE V029521 infected in human MT4 cells assessed as inhibition of viral replication relative to HIV-1 3B; format: functional
Outline: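 Recombinant clinical HIV-1 isolates (200 TCID50/well) were tested in MT-4 cells (3 x 10^4/well) over 3–5 days, with an MTT viability read-out. IC50 was fitted by nonlinear regression. Fold change is the isolate IC50 divided by the HIV-1IIIB IC50, tested in parallel.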

[10] = system: Human immunodeficiency virus 1; experiment: Antiviral activity against HIV-1 SM024 harboring NNTRI 190A mutant infected in human MT4 cells assessed as inhibition of viral replication relative to HIV-1 3B; format: functional
Outline: as §1

[11] = system: Human immunodeficiency virus 1; experiment: Antiviral activity against HIV-1 subtype D V022818 infected in human MT4 cells assessed as inhibition of viral replication relative to HIV-1 3B; format: functional
Outline: as §1

[12] = system: Human immunodeficiency virus 1; experiment: Antiviral activity against HIV-1 Bal infected in human PM1 cells after 7 days by RT assay; format: functional, organism-based; conditions: Human immunodeficiency virus 1, Bal, PM1, 168 h
Outline: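 PM-1 cells (4 x 10^4/well) were infected with HIV-1BaL or HIV-1RF (200 TCID50/ml) and cultured 7 days with drug. Replication was measured as reverse transcriptase in supernatant versus untreated wells. IC50 was obtained by nonlinear regression.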

[13] = system: Human immunodeficiency virus 1; experiment: Antiviral activity against HIV-1 subtype F V029522 infected in human MT4 cells assessed as inhibition of viral replication relative to HIV-1 3B; format: functional
Outline: as §1

[14] = system: Human immunodeficiency virus 1; experiment: Antiviral activity against HIV-1 subtype H V022828 harboring NNRTI K101Q and V179I mutant infected in human MT4 cells assessed as inhibition of viral replication relative to HIV-1 3B; format: functional
Outline: as §1

[15] = system: Human immunodeficiency virus 1; experiment: Antiviral activity against HIV-1 subtype CRF02_AG V022830 infected in human MT4 cells assessed as inhibition of viral replication relative to HIV-1 3B; format: functional
Outline: as §1

[16] = system: Human immunodeficiency virus 1; experiment: Antiviral activity against HIV-1 Bal infected in human cervical tissue explants assessed as inhibition of dissemination of virus via migratory cells after 2 hrs; format: functional, organism-based
Outline: (§3)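 Explants were pretreated with drug for 1 h, then exposed to HIV-1BaL for 2 h with drug present and washed. Cells that migrated out overnight were washed and cocultured with PM-1 cells (4 x 10^4/well) for about 10 days. Transfer was read as p24 by ELISA in coculture supernatant (detection limit 300 pg/ml). Two donors, triplicate.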

[17] = Cytotoxicity against human TZM-bl cells after 24 hrs by MTT assay; format: cell-based
Outline: as §2

[18] = system: Human immunodeficiency virus 1; experiment: Antiviral activity against HIV-1 SM052 harboring NNTRI 101E and 103N mutant infected in human MT4 cells assessed as inhibition of viral replication relative to HIV-1 3B; format: functional
Outline: as §1

[19] = Selectivity index, ratio of CC50 for human MT-4 cells to IC50 for HIV-1 3B; format: functional, MT4
[20] = system: Human immunodeficiency virus 1; experiment: Antiviral activity against HIV-1 subtype CRF05_DF V022833 harboring NNRTI V179I mutant infected in human MT4 cells assessed as inhibition of viral replication relative to HIV-1 3B; format: functional
Outline: as §1

[21] = system: Human immunodeficiency virus 1; experiment: Antiviral activity against HIV-1 Bal infected in human PM1 cells assessed as inhibition of transmission of virus to premissive T cells at 10 uM; format: functional; conditions: Human immunodeficiency virus 1, Bal
Outline: as §3

[22] = system: Human immunodeficiency virus 1; experiment: Antiviral activity against HIV-1 SM007 harboring NNTRI 103N mutant infected in human MT4 cells assessed as inhibition of viral replication relative to HIV-1 3B; format: functional
Outline: as §1

[23] = system: Human immunodeficiency virus 1; experiment: Antiviral activity against HIV-1 subtype CRF05_DF V022823 infected in human MT4 cells assessed as inhibition of viral replication relative to HIV-1 3B; format: functional
Outline: as §1

[24] = system: Human immunodeficiency virus 1; experiment: Antiviral activity against HIV-1 subtype B V022810 harboring NNRTI A98S andK101R mutant infected in human MT4 cells assessed as inhibition of viral replication relative to HIV-1 3B; format: functional
Outline: as §1

[25] = Selectivity index, ratio of CC50 for human TZM-bl cells to IC50 for HIV-1 Bal; format: functional
Outline: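 Selectivity index is CC50/IC50, using values determined in the same time period. CC50 was measured by MTT for TZM-bl and PM-1 cells and by trypan blue exclusion after 14 days for macrophages. Both were fitted by nonlinear regression.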

## Cc1cc(C)c(Nc2ccnc(Nc3ccc(C#N)cc3)n2)c(C)c1 [DAPIVIRINE]
[1]
  IC50: 0.001 µM
[2]
  inhibition (INH): 90%
[3]
  Ratio IC50: 0.9
[4]
  inhibition: Active
[5]
  Ratio IC50: 18
[6]
  CC50 at 24 h: 11 µM
[7]
  inhibition at 0.001 µM: > 99%
[8]
  Ratio IC50: 1.5
[9]
  Ratio IC50: 3.5
[10]
  Ratio IC50: 1
[11]
  Ratio IC50: 1.4
[12]
  IC50: 0.006 µM
[13]
  Ratio IC50: 1.5
[14]
  Ratio IC50: 1.5
[15]
  Ratio IC50: 1.6
[16]
  inhibition: Active
[17]
  CC50 at 24 h: 20.4 µM
[18]
  Ratio IC50: 17
[19]
  Selectivity Index: 2389
[20]
  Ratio IC50: 1
[21]
  inhibition at 10 µM: > 90%
[22]
  Ratio IC50: 5
[23]
  Ratio IC50: 0.7
[24]
  Ratio IC50: 1.6
[25]
  Selectivity Index: 9273
